Data: ChEMBL document CHEMBL4513216, “Probing the Open Global Health Chemical Diversity Library for Multistage-Active Starting Points for Next-Generation Antimalarials” (ACS Infect Dis, 2020)

Test: Toxicity liver stage against HepG2, at 10uM
Assay type: cell-based
Parameters: test concentration 10 uM, cell line HepG2-A16-CD81EGFP
Conditions: human, HepG2-A16-CD81EGFP cells; read-out: INHIBITION
Outline: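 Uninfected HepG2-A16-CD81EGFP cells, 3 × 10^3 per well, 1536-well, plated on prespotted compound at 10 μM final, parasite-free screening media added to match infected plates; puromycin 10 μM positive, DMSO 0.5% negative; run in parallel with 48 h PbLuc assay at 37 °C, 5% CO2; viability by CellTiter-Glo luminescence, normalized to controls.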

FC(F)(F)c1ccc2nc([C@H]3CCN(C4CCOCC4)C3)[nH]c2c1
cytotoxicity at 10 µM: 0.354%

CNC(=O)c1nc(COc2ccc3c(c2)OCO3)no1
cytotoxicity at 10 µM: 2.03%

COc1ccc(-c2c(C(C)C)nn3c(=N)c(C#N)n[nH]c23)cc1
cytotoxicity at 10 µM: -12.2%

Cn1nc(C(=O)NCc2ccc(Cl)cc2)c2c1CCS(=O)(=O)C2
cytotoxicity at 10 µM: 5.01%

Cc1nc(N2CCC(C)CC2)ncc1-c1cc(O)nc(N2CCCC2)n1
cytotoxicity at 10 µM: 9.82%

Cn1nc(C(=O)NC2CCCCC2)cc1NC(=O)C1CC1
cytotoxicity at 10 µM: -3.97%

Cc1nn(C)c(C)c1CN(C)S(=O)(=O)c1c(C)n[nH]c1C
cytotoxicity at 10 µM: -2.32%

Cc1cc(C)nc(N2CCCC(C)(c3[nH]ncc3C(=O)N(C)C)C2)n1 (stereo not drawn)
cytotoxicity at 10 µM: 7.42%

Cn1ccnc1C(O)c1ccccc1N1CCN(Cc2ccsc2)CC1 (stereo not drawn)
cytotoxicity at 10 µM: 3.19%

NCc1cnn(-c2ccccc2C(=O)NCc2ccccn2)c1
cytotoxicity at 10 µM: -19.9%

O=C(NC1CC1)C1CCc2nnc(C3CC3)n21 (stereo not drawn)
cytotoxicity at 10 µM: 11.2%

CC(C)(C)C(=O)N1CCC2(CNS(=O)(=O)c3cnccc3O2)C1 (stereo not drawn)
cytotoxicity at 10 µM: 10.2%

O=C(c1c[nH]nn1)N1CCCC1C1CCCCC1 (stereo not drawn)
cytotoxicity at 10 µM: 3.81%

Cc1cc(C)cc(OCCNC(=O)C(C)Sc2nncn2C)c1 (stereo not drawn)
cytotoxicity at 10 µM: -46.3%

CCc1ccc2c(c1)C(CCNC(=O)Cc1ccc(F)cc1)C(=O)N2 (stereo not drawn)
cytotoxicity at 10 µM: -44.3%

CS(=O)(=O)CCC(=O)Nc1nccn1Cc1ccccc1Cl
cytotoxicity at 10 µM: -5.98%

Cn1cc(NC(=O)c2cccc(-n3cnnn3)c2)cn1
cytotoxicity at 10 µM: 5.39%

CC(NCCn1cccn1)c1cc(F)ccc1F (stereo not drawn)
cytotoxicity at 10 µM: 6.33%

O=C(NCC1CCCN1Cc1ccccc1)NCC1(O)CCC1 (stereo not drawn)
cytotoxicity at 10 µM: -9.17%

N#CC1COCCN1C(=O)c1ccc2cc[nH]c2c1 (stereo not drawn)
cytotoxicity at 10 µM: 7.75%

CC(C)(NCCCOc1ccc(C#N)cc1)c1nccs1
cytotoxicity at 10 µM: -0.476%

CCOc1nnc(CN2CCN(CCOC)CC2)s1
cytotoxicity at 10 µM: -12.1%

CCc1ccc(N2CCC(NS(=O)(=O)N(CC)CC)CC2)cc1
cytotoxicity at 10 µM: 0.243%

Cc1noc(C)c1CN(C)C(=O)NC(C)Cc1ccco1 (stereo not drawn)
cytotoxicity at 10 µM: 11.3%

CC1COCCN1C(=O)c1cnccn1 (stereo not drawn)
cytotoxicity at 10 µM: -4.36%

Cc1nn(C)c(Cl)c1C1CCCN1CC(=O)NC1CCCC1 (stereo not drawn)
cytotoxicity at 10 µM: -3.78%

CCc1nsc(N2CCCN(C(=O)COc3ccccc3)CC2)n1
cytotoxicity at 10 µM: -1.74%

CC(=O)c1cccc(NC(=O)CN2CCCC(C3OCCO3)C2)c1 (stereo not drawn)
cytotoxicity at 10 µM: -3.28%

CN(CC(=O)Nc1cccnc1)CC1CCCN1c1cccnn1 (stereo not drawn)
cytotoxicity at 10 µM: 2.66%

CN(C1CCc2ccccc2C1)S(C)(=O)=O (stereo not drawn)
cytotoxicity at 10 µM: -3.78%

CCOCCOC(C)C(=O)NCc1cn2cc(Cl)ccc2n1 (stereo not drawn)
cytotoxicity at 10 µM: 8.82%

Cc1ncsc1C(=O)N1CCN(CCC(C)C)CC1
cytotoxicity at 10 µM: 9.34%

Cc1cccc(CC(=O)N2CCOCC2c2c(C)n[nH]c2C)c1 (stereo not drawn)
cytotoxicity at 10 µM: 9.18%

CC(C)(C)Cc1nnc(NCc2ccsc2)o1
cytotoxicity at 10 µM: -5.36%

CCCc1cc(N2CCCC2Cn2nc(C)nc2C)n2ncnc2n1 (stereo not drawn)
cytotoxicity at 10 µM: -0.82%

O=C(Nc1ccc(CC(=O)N2CCSCC2)cc1)NC1CC1
cytotoxicity at 10 µM: -2.42%

CC(C)c1ccc(CCC(=O)N(C)C2CCN(C)C2=O)cc1 (stereo not drawn)
cytotoxicity at 10 µM: -7.79%

Cn1cc(Br)cc(NC(=O)Cc2cccs2)c1=O
cytotoxicity at 10 µM: 2.14%

O=C(NCCNc1cnccn1)c1scnc1Cl
cytotoxicity at 10 µM: 8.11%

COc1cccc(OCC(=O)N(C)c2cccnc2)c1
cytotoxicity at 10 µM: -2.66%

CN(CC(F)(F)F)C(=O)CNC(=O)N1CCCC(N(C)C)C1 (stereo not drawn)
cytotoxicity at 10 µM: -7.91%

Cc1cc(C(N)=O)c2c(Br)cccc2n1
cytotoxicity at 10 µM: 1.09%

COC(=O)CN(C)Cc1cc(Br)cs1
cytotoxicity at 10 µM: -2.45%

Cc1nc(NC(=O)OC(C)(C)C)sc1C#N
cytotoxicity at 10 µM: -10%

COc1cccc(C(O)CN2CCN(C(=O)c3ccsc3)CC2)c1 (stereo not drawn)
cytotoxicity at 10 µM: -48.1%

N#CCCCN1CCCC1Cc1ccccc1 (stereo not drawn)
cytotoxicity at 10 µM: -45.4%

O=C(CCc1ccc(F)cc1)NCc1ccnc(NC2CC2)c1
cytotoxicity at 10 µM: -8.78%

CC1CN(Cc2cccc(C#N)c2)CCN1c1ccc2nncn2n1 (stereo not drawn)
cytotoxicity at 10 µM: 9.56%

CNC(=O)c1cnc(/C=C/c2cc(OC)c(OC)c(OC)c2)s1
cytotoxicity at 10 µM: -15.5%

CN(Cc1ccc(C#N)cc1)Cc1noc(C(C)(C)C)n1
cytotoxicity at 10 µM: -2.09%

Cc1cnn(CC(C)NCc2nc(-c3ccco3)no2)c1 (stereo not drawn)
cytotoxicity at 10 µM: -16%

CCCS(=O)(=O)N1C[C@@H](c2ccccc2)[C@@]2(CCNC2=O)C1
cytotoxicity at 10 µM: -109%

O=C(c1ccncc1)N1CCC2(CC1)CCN(C(=O)c1cccnc1)C2
cytotoxicity at 10 µM: -93%

Cc1cnc(N2CCc3c(c(COc4cncnc4)nn3C)C2)nc1
cytotoxicity at 10 µM: -98.8%

O=C(c1cccs1)N1CCc2ncnc(C3CCOC3)c2CC1 (stereo not drawn)
cytotoxicity at 10 µM: -85.4%

CSc1ccc(C(C(=O)O)N2CCC(CO)CC2)cc1 (stereo not drawn)
cytotoxicity at 10 µM: 3.68%

Cc1c[nH]c(CN2CCCCC2CCn2ccnc2C)c(C)c1=O (stereo not drawn)
cytotoxicity at 10 µM: 0.585%

Cc1cccc(C)c1Oc1ncccc1CNC(=O)C1COC(=O)N1 (stereo not drawn)
cytotoxicity at 10 µM: -4.65%

O[C@@H]1CN(CC2CC2)CC[C@H]1N1CCN(c2ccccc2F)CC1
cytotoxicity at 10 µM: -50.3%

CC1(C)CNC(=O)c2nc(CCN3CCC(O)CC3)[nH]c2C1
cytotoxicity at 10 µM: -10.4%

Cc1ccc(F)c(NC(=O)CCC(=O)N(C)Cc2nc(C)c[nH]2)c1
cytotoxicity at 10 µM: 7.05%

CNc1nc(N2CCN(Cc3ccsc3)C(CCO)C2)nc2c1CCC2 (stereo not drawn)
cytotoxicity at 10 µM: 3.96%

CC1(C)CC(C(=O)N2CCC3(CCC(=O)N(C4CC4)C3)CC2)CCO1 (stereo not drawn)
cytotoxicity at 10 µM: 0.868%

CN(C)c1ncc(CNC2CC(=O)N(CCc3cccc(Cl)c3)C2)s1 (stereo not drawn)
cytotoxicity at 10 µM: -132%

Cc1cnc(-n2cnnc2)c(-c2cccc3c2CCNC3)c1
cytotoxicity at 10 µM: 17.7%

CN(C)c1cnn(CC(=O)N2CCN(c3ccccc3)CC2)c(=O)c1
cytotoxicity at 10 µM: -13.8%

CCc1nn(C)c(Cl)c1CN1CCCC2(CC1)CN(C)C(=O)O2 (stereo not drawn)
cytotoxicity at 10 µM: 5.63%

CCc1nc(N2CCN(c3ncccc3C#N)CC2)c2cnn(C)c2n1
cytotoxicity at 10 µM: 10.8%

Cc1nc(C2CCCNC2)cc(N2CCc3nc(N)sc3C2)n1 (stereo not drawn)
cytotoxicity at 10 µM: -47.4%

CCCN1CCN(Cc2cccc(OC)c2)[C@H]2CS(=O)(=O)C[C@H]21
cytotoxicity at 10 µM: -8.15%

CC[C@H](Nc1nc(C(C)C)nc2c1cnn2C)c1ccccc1
cytotoxicity at 10 µM: -47.5%

CSCc1noc(CNC(=O)C2CCN(C3CCCCC3)CC2)n1
cytotoxicity at 10 µM: 8.45%

Cc1c[nH]c(C(=O)N2CCn3nc(C(=O)NC4CC4)cc3C2)n1
cytotoxicity at 10 µM: -2.66%

CCCC1(NC(=O)C(c2ccc(F)cc2)N(C)C)CC1 (stereo not drawn)
cytotoxicity at 10 µM: -37.1%

Cc1cc(C(F)(F)F)cc(N2C[C@@H](CN3CCOCC3)[C@@H](CO)C2)n1
cytotoxicity at 10 µM: -6.02%

CCc1noc(CN(CC)C(=O)C2CC(=O)N(Cc3ccncc3)C2)n1 (stereo not drawn)
cytotoxicity at 10 µM: 18.2%

c1ccc2c(CC3CN(Cc4nccs4)CCO3)cccc2c1 (stereo not drawn)
cytotoxicity at 10 µM: 1.31%

CCOCCC(=O)N1CCc2cccc(S(=O)(=O)N3CCOCC3)c2C1
cytotoxicity at 10 µM: -7.41%

CCc1nc2c(c(NC3CCC3)n1)CCN(C(=O)CO)CC2
cytotoxicity at 10 µM: 5.42%

CCOCc1nc2c(c(NC(CC)c3cccnc3)n1)CCNCC2 (stereo not drawn)
cytotoxicity at 10 µM: -4.28%

Cn1cccc1C(=O)N1CCC2(CCCN(CC3CCC3)C2=O)C1 (stereo not drawn)
cytotoxicity at 10 µM: -2.6%

COc1ccc(C(=O)N2CCCCC2c2ccccn2)c(OC)n1 (stereo not drawn)
cytotoxicity at 10 µM: -0.649%

COc1ccc(-n2ncc(C(C)NC3CCSCC3)c2C)cc1 (stereo not drawn)
cytotoxicity at 10 µM: -4.57%

CCN(CC)C(=O)[C@@H]1C[C@@H](n2cc(-c3cccc(OC)c3)nn2)CN1
cytotoxicity at 10 µM: -5.98%

Cc1ccc(-c2ncc(C(=O)N3CCCC(CCN)C3)c(O)n2)cc1 (stereo not drawn)
cytotoxicity at 10 µM: -7.98%

Cc1nccc(-c2cccc(NCC(=O)N3CCCC(C)C3)c2)n1 (stereo not drawn)
cytotoxicity at 10 µM: -6.27%

CC(=O)Nc1nc(C(=O)N2CCCC(n3nc(C)nc3C)C2)cs1 (stereo not drawn)
cytotoxicity at 10 µM: -2.06%

CCc1nc(CN2CCCN(C(=O)c3ccco3)CC2)cs1
cytotoxicity at 10 µM: 5.03%

CCn1cc(NC(=O)C2CCN(Cc3nc(C(C)C)no3)CC2)cn1
cytotoxicity at 10 µM: 0.449%

COC(=O)CCc1c(C)nc2cc(O)nn2c1C
cytotoxicity at 10 µM: -7.18%

CCN(C(=O)Nc1cccnc1OC)C1CC1
cytotoxicity at 10 µM: -9.11%

CC(C)n1ncc2cc(NC(=O)N3CCC(N4CCCC4)C3)cnc21 (stereo not drawn)
cytotoxicity at 10 µM: -8.58%

CN(Cc1nc(C2CC2)no1)C1CCCN(c2cccnn2)C1 (stereo not drawn)
cytotoxicity at 10 µM: -6.62%

CC(C)CCC(=O)NC(C)c1nnc2n1CCCCC2 (stereo not drawn)
cytotoxicity at 10 µM: -7.76%

Cc1nc(CN2CCCC2c2ccsc2)nc2ccccc12 (stereo not drawn)
cytotoxicity at 10 µM: 0.89%

COCCC(=O)N1CCc2c(CNc3ncccn3)cncc2C1
cytotoxicity at 10 µM: 9.05%

CCC(CN1CCCC1)NC(=O)C1(c2cccc(F)c2)CC1 (stereo not drawn)
cytotoxicity at 10 µM: -5.72%

OCC1CCC2(CC1)CN(Cc1ccccc1F)Cc1ccccc1O2 (stereo not drawn)
cytotoxicity at 10 µM: 3.68%

Cc1cccc(CN(Cc2ccc(C)o2)C2CC(C)(C)NC(C)(C)C2)n1
cytotoxicity at 10 µM: -2.42%

CN(C)C(=O)[C@H]1C[C@H]2OCC[C@H]2N(Cc2ccc(F)cc2)C1
cytotoxicity at 10 µM: -76.1%

Cc1cccc(CN2CCc3ncnc(-c4ccsc4)c3CC2)n1
cytotoxicity at 10 µM: -78.2%

CC1c2ncc(CN3CCN(C)CC3)n2CCN1Cc1ccccn1 (stereo not drawn)
cytotoxicity at 10 µM: -0.23%

O=C(NC1CCC1)[C@@H]1CCO[C@@H]2CCN(CCc3ccccc3)C[C@H]21
cytotoxicity at 10 µM: -7.24%

O=C(NCc1ccccc1)c1nc2c(o1)CN(C(=O)c1cccnc1)C2
cytotoxicity at 10 µM: -76.9%

Cn1ccc(CN2CCCC23CCN(Cc2ccccc2F)CC3)n1
cytotoxicity at 10 µM: -104%

O=C(N1CCOCC1)[C@@]12CCO[C@@H]1CCN(CC1CCCC1)C2
cytotoxicity at 10 µM: -0.385%

CN(C)CCN1C[C@@H]2CN(S(=O)(=O)c3ccccc3)C[C@@H]2C1=O
cytotoxicity at 10 µM: -112%

CCOCC1CN(Cc2cnn(C)c2)Cc2c1cnn2CC (stereo not drawn)
cytotoxicity at 10 µM: -83.4%

COCC1CN(CCOc2ccc(Cl)cc2)Cc2c1cnn2C (stereo not drawn)
cytotoxicity at 10 µM: -102%

CN1CCCN(C(=O)c2ccnn2-c2ccc3ccccn23)CC1
cytotoxicity at 10 µM: -107%

Cn1ncc2c1CN(Cc1cccnc1)CC2COCC1CC1 (stereo not drawn)
cytotoxicity at 10 µM: -10.7%

COCCN1CCOCC2(C1)CN(C(=O)c1conc1C)CCO2 (stereo not drawn)
cytotoxicity at 10 µM: 7.1%

CN(C)c1ccc(CN2C[C@@H]3CC[C@H]2CN(C2CCOCC2)C3)cn1
cytotoxicity at 10 µM: -3.62%
